{"data": "Results pooled from the literature", "target": "B2 bradykinin receptor (BDKRB2, Homo sapiens, UniProt P30411)", "One construct used (P30411 1-391)": "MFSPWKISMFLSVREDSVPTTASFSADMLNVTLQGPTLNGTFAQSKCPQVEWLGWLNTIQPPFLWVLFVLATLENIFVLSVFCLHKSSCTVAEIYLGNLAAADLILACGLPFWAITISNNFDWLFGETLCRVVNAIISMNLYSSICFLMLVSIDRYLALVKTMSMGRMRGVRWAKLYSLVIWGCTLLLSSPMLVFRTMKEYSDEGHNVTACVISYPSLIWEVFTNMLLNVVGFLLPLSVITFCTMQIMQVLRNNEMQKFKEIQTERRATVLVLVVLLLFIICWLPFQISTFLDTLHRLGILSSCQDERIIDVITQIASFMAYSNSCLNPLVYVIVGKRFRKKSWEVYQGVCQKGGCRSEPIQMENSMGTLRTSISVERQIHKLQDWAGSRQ", "note": "Protocols differ between the studies behind these lines."}
{"Compound": "CN(CCN1CCC(OC(=O)Nc2ccccc2-c2ccccc2)CC1)C(=O)c1ccc(CN2CCC(C(N)=O)CC2)cc1", "effect on": "ligand displacement", "technique": "radioligand", "concentration": "1 µM", "inhibition [%]": -6}
{"Compound": "O=C(Nc1cccnn1)N1CCN([C@@H]2CCOc3cc(C(F)(F)F)ccc32)CC1", "effect on": "cell-free assay", "concentration": "20 µM", "inhibition [%]": 10}
{"Compound": "COc1ccc(S(=O)(=O)N2CCCCC2)cc1C", "effect on": "ligand displacement", "technique": "radioligand", "concentration": "10 µM", "inhibition [%]": "< 30"}
{"Compound": "COCc1c(-c2cc3cc(C)cc(OC)c3s2)c2c(N)ncnn2c1CN1CCNC(=O)C1", "effect on": "ligand displacement", "technique": "radioligand", "concentration": "10 µM", "inhibition [%]": 3}
{"Compound": "C[C@H](C(=O)N[C@H]1COc2ccccc2[C@@H]1S(C)(=O)=O)c1ccc(F)cc1", "effect on": "cell-free assay", "concentration": "10 µM", "inhibition [%]": 8}
{"Compound": "CCN(CC)CCCC[C@H](NC(=O)[C@H](CC(C)C)NC(=O)[C@H](C)NC(=O)[C@H](Cc1ccccc1)NC(=O)c1ccc(C(C)(C)C)cc1)C(=O)N[C@@H](CO)C(=O)OC", "effect on": "ligand displacement", "technique": "radioligand", "concentration": "10 µM", "inhibition [%]": -7}
{"Compound": "c1ccc(C(NCCNC(c2ccccc2)c2ccccc2)c2ccccc2)cc1", "effect on": "cell-free assay", "concentration": "10 µM", "inhibition [%]": 17}
{"Compound": "CC(C)N1CCC[C@H]1CNC(=O)c1cn(C2CCCC2)c(=O)c2c1c1ccccc1n2C", "effect on": "ligand displacement", "technique": "radioligand", "concentration": "10 µM", "inhibition [%]": 11}
